Measurements as given in ChEMBL document CHEMBL1130407, “Structure-based design of new constrained cyclic agonists of the cholecystokinin CCK-B receptor” (J Med Chem, 1997).
Non-standard residues stand in square brackets, D forms with d. Residues, ends and D or L forms follow the SMILES beside them. *: point of attachment. NMeNle = CCCC[C@H](NC)C(=O)O; Boc = CC(C)(C)OC(=O)*

Legend:
[1] = target: T1, Gastrin/cholecystokinin type B receptor (Rattus norvegicus) (UniProt P30553); assay: Compound was tested for its ability to stimulate the CCK-B/gastrin receptor by measuring gastric acid output in the anesthetized perfused rat stomach; type: functional, tissue-based
T1 sequence (whole entry): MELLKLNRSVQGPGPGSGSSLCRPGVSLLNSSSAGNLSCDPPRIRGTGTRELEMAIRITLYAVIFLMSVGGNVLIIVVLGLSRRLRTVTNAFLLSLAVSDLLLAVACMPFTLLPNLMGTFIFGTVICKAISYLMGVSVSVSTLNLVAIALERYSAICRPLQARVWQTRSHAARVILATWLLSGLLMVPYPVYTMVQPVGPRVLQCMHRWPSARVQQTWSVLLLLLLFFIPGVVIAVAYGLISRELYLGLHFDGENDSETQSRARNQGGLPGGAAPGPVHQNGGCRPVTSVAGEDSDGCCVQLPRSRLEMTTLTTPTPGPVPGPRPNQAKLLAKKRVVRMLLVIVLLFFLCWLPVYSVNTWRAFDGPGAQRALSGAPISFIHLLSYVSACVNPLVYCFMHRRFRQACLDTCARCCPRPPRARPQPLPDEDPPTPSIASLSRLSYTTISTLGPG
Procedure, shortened: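 Male Sprague–Dawley rats (300 ± 25 g), fasted 18 h with water available, anesthetized with intramuscular urethane (0.6–0.7 mL of 25% solution per 100 g). Compounds in saline given iv by continuous infusion. Gastric secretion collected every 15 min and H+ titrated with 0.01 N NaOH to pH 7. Output expressed as % of baseline; ED50 estimated from dose-response curves.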

[2] = target: T2, Cholecystokinin receptor type A (Cavia porcellus, UniProt Q63931); assay: Inhibition of [3H]pCCK-8 binding to Cholecystokinin type A receptor of Guinea pig pancreatic membranes
T2 sequence (Q63931 whole entry): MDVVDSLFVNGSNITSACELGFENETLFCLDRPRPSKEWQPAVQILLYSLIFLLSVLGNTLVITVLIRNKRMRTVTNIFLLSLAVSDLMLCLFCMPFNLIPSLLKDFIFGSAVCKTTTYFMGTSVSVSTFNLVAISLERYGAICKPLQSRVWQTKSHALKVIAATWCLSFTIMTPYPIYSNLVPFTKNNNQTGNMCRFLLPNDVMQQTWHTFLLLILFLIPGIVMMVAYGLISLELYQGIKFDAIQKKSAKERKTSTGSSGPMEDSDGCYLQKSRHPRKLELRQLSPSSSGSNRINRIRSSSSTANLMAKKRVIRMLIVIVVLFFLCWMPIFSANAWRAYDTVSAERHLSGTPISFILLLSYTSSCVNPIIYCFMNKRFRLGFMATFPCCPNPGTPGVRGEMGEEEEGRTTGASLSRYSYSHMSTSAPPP
Procedure, shortened: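 Guinea pig pancreatic membranes (0.2 mg protein/tube) incubated with 0.1 nM [3H]pCCK8 and varying competitor for 120 min at 25 °C. Buffer: 10 mM Pipes-HCl pH 6.5, 30 mM MgCl2, 0.2 mg/mL bacitracin, 0.2 mg/mL soybean trypsin inhibitor. Filtration read-out; Ki by Cheng–Prusoff; three experiments in triplicate, mean ± SEM.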

[3] = target: T3, Gastrin/cholecystokinin type B receptor (Rattus norvegicus, UniProt P30553); assay: Affinity to inhibit [3H]pCCK-8 specific binding on rat brain Cholecystokinin type B receptor expressed in CHO cells; type: cell-based
T3 sequence (P30553 whole entry): T1 sequence (whole entry)

[4] = target: T3, Gastrin/cholecystokinin type B receptor; assay: Effective concentration for the stimulation of Inositol Phosphate accumulation in CHO cells expressing wild-type Cholecystokinin type B receptor; type: functional, cell-based

| Ki [2] [nM] | Ki ([3]; cho) [nM] | also measured | SMILES |
| --- | --- | --- | --- |
|  |  | ED50 [1]: 52 nM/h/kg | C[C@]1(Cc2c[nH]c3ccccc23)NC(=O)CCCCSSCC[C@H](C(=O)N[C@@H](CC(=O)O)C(=O)N[C@@H](Cc2ccccc2)C(N)=O)NC1=O |
| 2210 |  | ED50 [1]: 7.6 nM/h/kg | C[C@]1(Cc2c[nH]c3ccccc23)NC(=O)CCCCCCC[C@H](C(=O)N[C@@H](CC(=O)O)C(=O)N[C@@H](Cc2ccccc2)C(N)=O)NC1=O |
| 2290 |  |  | C[C@]1(Cc2c[nH]c3ccccc23)NC(=O)CC(=O)NCCCC[C@@H](C(=O)N[C@@H](CC(=O)O)C(=O)N[C@@H](Cc2ccccc2)C(N)=O)NC1=O |
| > 10000 |  |  | C[C@]1(Cc2c[nH]c3ccccc23)NC(=O)CCCCCCC[C@@H](C(=O)N[C@@H](CC(=O)O)C(=O)N[C@@H](Cc2ccccc2)C(N)=O)NC1=O |
| > 5000 |  | Ki [3]: 8.7 nM; EC50 [4]: 1.5 nM | CCCC[C@@H](C(=O)N[C@@H](CC(=O)O)C(=O)N[C@@H](Cc1ccccc1)C(N)=O)N(C)C(=O)[C@H](Cc1c[nH]c2ccccc12)NC(=O)OC(C)(C)C (Boc-W[NMeNle]DF-NH2) |
| 2470 | 23 | EC50 ([4]; cho): 4 nM | C[C@]1(Cc2c[nH]c3ccccc23)NC(=O)CCCCCCCC[C@@H](C(=O)N[C@@H](CC(=O)O)C(=O)N[C@@H](Cc2ccccc2)C(N)=O)NC1=O |
| 2880 | 142 |  | C[C@]1(Cc2c[nH]c3ccccc23)NC(=O)CCCCCC[C@@H](C(=O)N[C@@H](CC(=O)O)C(=O)N[C@@H](Cc2ccccc2)C(N)=O)NC1=O |
| 271 | 80 | EC50 ([4]; cho): 7 nM | C[C@]1(Cc2c[nH]c3ccccc23)NC(=O)CCCCSSCC[C@@H](C(=O)N[C@@H](CC(=O)O)C(=O)N[C@@H](Cc2ccccc2)C(N)=O)NC1=O |
| 36100 |  |  | CSCC[C@H](NC(=O)[C@@H](N)Cc1c[nH]c2ccccc12)C(=O)N[C@@H](CC(=O)O)C(=O)N[C@@H](Cc1ccccc1)C(N)=O [TETRAGASTRIN] |
